ChEMBL document CHEMBL3997766, “Synthesis and pre-clinical studies of new amino-acid ester thiazolide prodrugs” (Eur J Med Chem, 2017)

Columns and labels:
[1] = tested on: Rattus norvegicus; test: Toxicity in Sprague-Dawley rat at 10 to 75 mg/kg administered as oral gavage qd for 28 consecutive days by ophthalmoscopic method; format: organism-based; conditions: in vivo
In short: (§1)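 Sub-acute study in Sprague-Dawley rats: 10, 30 or 75 mg/kg given orally once a day for 28 consecutive days as a yellow suspension. There were 4 groups of up to 30 rats each (15M/15F), including a control. Body weight, clinical observations and terminal findings were assessed.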

[2] = tested on: Rattus norvegicus; test: Neurotoxicity in Sprague-Dawley rat assessed as tremors at 1000 mg/kg administered as single dose via oral gavage after 4 to 24 hrs; format: toxicity, organism-based; conditions: in vivo
In short: (§2)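 Three groups of 10 rats (5M/5F) received a single dose by oral gavage of 100, 300 or 1000 mg/kg, and an untreated group served as control. Clinical signs of CNS effects were recorded at 4 and 24 h after treatment.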

[3] = tested on: Rattus norvegicus; test: Elimination half life in Sprague-Dawley rat assessed as Tizoxanide level at 28 mg/kg, po; format: ADME, organism-based; conditions: in vivo
[4] = tested on: Rattus norvegicus; test: Toxicity in Sprague-Dawley rat assessed as hemorrhage in stomach at 30 to 75 mg/kg administered as oral gavage qd for 28 consecutive days measured on day 29 by microscopic method; format: organism-based; conditions: in vivo; in short: as §1
[5] = tested on: Rattus norvegicus; test: Neurotoxicity in Sprague-Dawley rat assessed as decrease in pain response at 1000 mg/kg administered as single dose via oral gavage after 4 to 24 hrs; format: toxicity, organism-based; conditions: in vivo; in short: as §2
[6] = tested on: Rattus norvegicus; test: Cmax in Sprague-Dawley rat assessed as Tizoxanide level in plasma at 6 mg/kg, iv administered as single dose; format: ADME, organism-based; set-up: dose 6 mg/kg, route intravenous; conditions: in vivo
In short: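 Rats in groups of three received one compound as a single oral dose (30 mg/kg) or a single intravenous injection (6 mg/kg), with four compounds studied separately. Serial blood samples were drawn at 5, 10, 15 and 30 min and at 1, 2, 4, 8, 23 and 24 h post-dose. Plasma parent drug and metabolites were quantified and PK parameters were derived.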

[7] = tested on: Rattus norvegicus; test: Toxicity in Sprague-Dawley rat assessed as hemorrhage in stomach at 75 mg/kg administered as oral gavage qd for 28 consecutive days followed by 2 weeks recovery period by microscopic method; format: organism-based; conditions: in vivo, 336 h
In short: (§3)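 Sub-acute study in Sprague-Dawley rats dosed orally with a suspension at 10, 30 and 75 mg/kg once daily for 28 consecutive days. Four groups of up to 30 rats each (15M/15F).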

[8] = tested on: Rattus norvegicus; test: Toxicity in Sprague-Dawley rat assessed as early death at 10 to 75 mg/kg administered as oral gavage qd for 28 consecutive days measured up to day 43; format: organism-based; conditions: in vivo; in short: as §1
[9] = tested on: Rattus norvegicus; test: Neurotoxicity in Sprague-Dawley rat assessed as decreased activity at 1000 mg/kg administered via oral gavage as single dose after 4 to 24 hrs; format: toxicity, organism-based; conditions: in vivo; in short: as §2
[10] = tested on: Rattus norvegicus; test: Oral bioavailability in Sprague-Dawley rat assessed as Tizoxanide-glucuronide level at 28 mg/kg; format: ADME, organism-based; conditions: in vivo
In short: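 Rats in groups of three got a single oral dose (30 mg/kg) or a single intravenous injection (6 mg/kg). Serial blood samples were taken at 5, 10, 15 and 30 min and at 1, 2, 4, 8, 23 and 24 h post-dose for plasma drug and glucuronide levels. Bioavailability came from oral versus intravenous AUC after dose correction to 30 mg/kg.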

[11] = tested on: Plasma; test: Drug metabolism in Sprague-Dawley rat assessed as tizoxanide-glucuronide level in plasma administered via oral gavage qd for 28 consecutive days; format: ADME
In short: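 In a sub-acute study, Sprague-Dawley rats were dosed once daily for 28 consecutive days at 10, 30 or 75 mg/kg, given as a yellow suspension. There were four groups of up to 30 rats each (15M/15F) to assess systemic exposure.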

[12] = tested on: Rattus norvegicus; test: Toxicity in Sprague-Dawley rat assessed as decrease in absolute kidney weight at 75 mg/kg administered as oral gavage qd for 28 consecutive days measured on day 29; format: organism-based; conditions: in vivo; in short: as §3
[13] = tested on: Rattus norvegicus; test: Toxicity in Sprague-Dawley rat assessed as mixed cell inflammation in stomach at 30 to 75 mg/kg administered as oral gavage qd for 28 consecutive days measured on day 29 by microscopic method; format: organism-based; conditions: in vivo; in short: as §1
[14] = tested on: Rattus norvegicus; test: Toxicity in Sprague-Dawley rat assessed as decrease in prothrombine time at 10 to 75 mg/kg administered as oral gavage qd for 28 consecutive days followed by 2 weeks recovery period measured on day 43; format: organism-based; conditions: in vivo, 336 h; in short: as §3
[15] = tested on: Rattus norvegicus; test: Toxicity in Sprague-Dawley rat assessed as mucosal hyperplasia in duodenum at 75 mg/kg administered as oral gavage qd for 28 consecutive days measured on day 29 by microscopic method; format: organism-based; conditions: in vivo
In short: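 Sub-acute oral toxicity study in Sprague-Dawley rats. The drug was given once daily for 28 consecutive days at 10, 30 or 75 mg/kg, formulated as a suspension. There were 4 groups of up to 30 rats each (15 male, 15 female). The study evaluated systemic exposure to the drug.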

[16] = tested on: Canis familiaris; test: Toxicity in Beagle dog assessed as emesis at 25 mg/kg, po administered as gelatin capsule once daily for 28 days measured on day 29; format: organism-based, Canis lupus familiaris; conditions: in vivo, 672 h
In short: (§4)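 Sub-acute study in Beagle dogs dosed orally by gelatin capsule at 5, 15 and 25 mg/kg once a day for 28 consecutive days.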

[17] = tested on: Rattus norvegicus; test: Toxicity in Sprague-Dawley rat assessed as epithelial hyperplasia in stomach at 75 mg/kg administered as oral gavage qd for 28 consecutive days followed by 2 weeks recovery period by microscopic method; format: organism-based; conditions: in vivo, 336 h; in short: as §3
[18] = tested on: Canis familiaris; test: Drug metabolism in Beagle dog assessed as tizoxanide-glucuronide level in plasma administered orally as gelatin capsule once daily for 28 days measured on day 1 and 29; format: ADME, Canis lupus familiaris; conditions: po, 672 h
In short: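 Beagle dogs received the drug orally in a single gelatin capsule at 5, 15 or 25 mg/kg once daily for 28 consecutive days in a sub-acute toxicity study assessing systemic exposure.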

[19] = tested on: Rattus norvegicus; test: AUC (0 to t) in Sprague-Dawley rat assessed as Tizoxanide level in plasma at 6 mg/kg, iv administered as single dose; format: ADME, organism-based; conditions: in vivo
In short: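 Plasma tizoxanide and tizoxanide glucuronide were measured and PK parameters derived. AUCs were dose-corrected to 30 mg/kg for bioavailability.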

[20] = tested on: Rattus norvegicus; test: Toxicity in Sprague-Dawley rat assessed as effect on respiratory rate by measuring minute volume dose at 100 to 300 mg/kg administered as single dose via oral gavage; format: organism-based; conditions: in vivo
In short: (§5)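 Respiratory safety study: conscious rats, 3 groups of 6 (3M/3F), given single oral-gavage doses of 100, 300 or 1000 mg/kg, with an untreated control group. Respiratory rate (breaths per minute), tidal volume and minute volume were recorded, and mortality was noted.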

[21] = tested on: Canis familiaris; test: Toxicity in Beagle dog assessed as gross necropsy up to 25 mg/kg, po administered as gelatin capsule once daily for 28 days followed by two weeks of recovery period; format: organism-based, Canis lupus familiaris; conditions: in vivo, 672 h; in short: as §4
[22] = tested on: Canis familiaris; test: Toxicity in Beagle dog assessed as body weight gain up to 25 mg/kg, po administered as gelatin capsule once daily for 28 days measured on day 29; format: organism-based, Canis lupus familiaris; conditions: in vivo, 672 h; in short: as §4
[23] = tested on: Rattus norvegicus; test: Toxicity in Sprague-Dawley rat assessed as effect on tidal volume at 100 to 1000 mg/kg administered as single dose via oral gavage; format: organism-based; conditions: in vivo; in short: as §5
[24] = tested on: Canis familiaris; test: Toxicity in Beagle dog administered orally as gelatin capsule once daily for 28 days; set-up: species or system Canis lupus familiaris; conditions: in vivo, po, 672 h
In short: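 Sub-acute study in Beagle dogs: 5, 15 or 25 mg/kg/day given orally in a single gelatin capsule once a day for 28 consecutive days to assess systemic exposure and toxicity, with NOAEL determination.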

[25] = tested on: Rattus norvegicus; test: Toxicity in Sprague-Dawley rat assessed as mixed cell inflammation in stomach at 75 mg/kg administered as oral gavage qd for 28 consecutive days followed by 2 weeks recovery period by microscopic method; format: organism-based; conditions: in vivo, 336 h; in short: as §3

## CC(C)(C)[C@H](N)C(=O)Oc1ccccc1C(=O)Nc1ncc([N+](=O)[O-])s1.Cl
[1]
  Activity: Non-Toxic
[2]
  Activity: Toxic
[3]
  beta t1/2: 33 min
[4]
  Activity: Toxic
[5]
  Activity: Toxic
[6]
  Cmax: 12.8 µg/mL
[7]
  Activity: Non-Toxic
[8]
  Activity: Non-Toxic
[9]
  Activity: Toxic
[10]
  F: 13%
[11]
  Drug metabolism: Dose-dependent effect
[12]
  Activity: Toxic
[13]
  Activity: Toxic
[14]
  Activity: Toxic
[15]
  Activity: Toxic
[16]
  Activity: Toxic
[17]
  Activity: Non-Toxic
[18]
  Drug metabolism: Dose-dependent effect
[19]
  AUCt: 5.21 µg·h/mL
[20]
  Activity: Non-Toxic
[21]
  Activity: Non-Toxic
[22]
  Activity: Non-Toxic
[23]
  Activity: Toxic
[24]
  NOAEL: 25 mg/kg/day
[25]
  Activity: Non-Toxic
